The results in this text go back to ChEMBL document CHEMBL1156107, “Synthesis of new alkylaminooxysterols with potent cell differentiating activities: identification of leads for the treatment of cancer and neurodegenerative diseases” (J Med Chem, 2009).

The subject of experiment [1] is U-87MG ATCC. The experiment in a line: Induction of neurite outgrowth in human U87 cells at 40 to 60 uM after 48 hrs by crystal violet staining. It is filed as functional, cell-based.
Experiment [2] concerns SH-SY5Y. Briefly: Induction of neurite outgrowth in human SH-SY5Y cells at 40 to 60 uM after 48 hrs by crystal violet staining. It is filed as functional, cell-based.
Experiment [3] relates to P19. Briefly: Induction of neurite outgrowth in mouse P19 cells at 40 to 60 uM after 48 hrs by crystal violet staining. Type of experiment: functional, cell-based.
Experiment [4] has as its system N2a. The experiment in a line: Induction of neurite outgrowth in mouse Neuro2a cells at 40 to 60 uM after 48 hrs by crystal violet staining. It is filed as functional, cell-based.
Experiment [5] relates to SK-N-SH. Briefly: Induction of neurite outgrowth in human SK-N-SH cells at 40 to 60 uM after 48 hrs by crystal violet staining. It is filed as functional, cell-based.
Experiment [6] concerns SH-SY5Y. Briefly: Cytotoxicity against human SH-SY5Y cells after 72 hrs by trypan blue exclusion assay. Type of experiment: functional, cell-based. The essentials: (§1)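 Cells were exposed for 72 h to the test agent at increasing concentrations from 10 nM to 20 μM, at 37 °C in humidified 5% CO2. Cells were scraped and resuspended in 0.25% w/v trypan blue in PBS, and dead cells were counted under a light microscope in a Malassez chamber. IC50 is the concentration giving 50% cytotoxicity. Values are mean ± SE of three independent experiments, each run in duplicate.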

Another experiment deals with TS/A. Briefly: Cytotoxicity against mouse TSA cells after 72 hrs by trypan blue exclusion assay. Type of experiment: functional, cell-based. The method, boiled down: as §1
Experiment [7] concerns SK-N-SH. The experiment in a line: Cytotoxicity against human SK-N-SH cells after 72 hrs by trypan blue exclusion assay. It is filed as functional, cell-based. The essentials: as §1
Experiment [8] relates to U-937. The experiment in a line: Cytotoxicity against human U937 cells after 3 days by trypan blue exclusion assay. Type of experiment: functional, cell-based. To be noted: Homo sapiens, U-937, 72 h; read-out: IC50. The essentials: (§2)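 U937 and P19 cells treated with compound. Cell death scored by trypan blue exclusion, with cells scraped, suspended in 0.25% w/v trypan blue in PBS and counted in a Malassez cell. IC50 is the concentration giving 50% cytotoxicity.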

The subject of another experiment is A549. The experiment in a line: Cytotoxicity against human A549 cells after 72 hrs by trypan blue exclusion assay. It is filed as functional, cell-based. The essentials:
as §1

Experiment [9] deals with P19. Briefly: Cytotoxicity against mouse P19 cells after 72 hrs by trypan blue exclusion assay. It is filed as functional, cell-based. The method, boiled down: as §1
The subject of experiment [10] is P19. Briefly: Induction of dendrite out growth in IL-4/GMCSF-stimulated mouse P19 cells assessed as dendrite length at 100 nM after 48 hrs by light microscopy. It is filed as functional.
For the next experiment, the system named is NB-4. Briefly: Cytotoxicity against human NB4 cells after 72 hrs by trypan blue exclusion assay. Type of experiment: functional, cell-based. The essentials: as §1
In experiment [11] the test system is P19. The experiment in a line: Cytotoxicity against mouse P19 cells after 3 days by trypan blue exclusion assay. Type of experiment: functional, cell-based. To be noted: Mus musculus, P19, 72 h; read-out: IC50. The method, boiled down:
as §2

Experiment [12] has as its system U-937. The experiment in a line: Cytotoxicity against human U937 cells after 72 hrs by trypan blue exclusion assay. It is filed as functional, cell-based. The method, boiled down: as §1
Another experiment relates to HCT-8. Briefly: Cytotoxicity against human HCT8 cells after 72 hrs by trypan blue exclusion assay. It is filed as functional, cell-based. The method, boiled down: as §1
Experiment [13] has as its system U-937. The experiment in a line: Induction of dendrite out growth in IL-4/GMCSF-stimulated human U937 cells assessed as dendrite length at 100 nM after 48 hrs by light microscopy. Type of experiment: functional. The essentials: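 U937 cells at 1.1 × 10⁶ cells/mL were primed with 10 ng/mL PMA for 48 h in RPMI with 10% heat-inactivated serum. Adherent cells were then given 100 ng/mL IL-4 plus 100 ng/mL GM-CSF or 100 nM compound for 48 h. Dendrite length scored by light microscopy, from none to over 100 μm with a contact network.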

For experiment [14], the system named is U-87MG ATCC. The experiment in a line: Cytotoxicity against human U87 cells after 72 hrs by trypan blue exclusion assay. It is filed as functional, cell-based. The essentials: as §1
Experiment [15] concerns N2a. Briefly: Cytotoxicity against mouse Neuro2a cells after 72 hrs by trypan blue exclusion assay. It is filed as functional, cell-based. The method, boiled down: as §1
For another experiment, the system named is KG-1. The experiment in a line: Cytotoxicity against human KG1 cells after 72 hrs by trypan blue exclusion assay. It is filed as functional, cell-based. The method, boiled down:
as §1

The subject of the next experiment is SW-620. The experiment in a line: Cytotoxicity against human SW620 cells after 72 hrs by trypan blue exclusion assay. It is filed as functional, cell-based. The method, boiled down: as §1
For a further experiment, the system named is MCF7. The experiment in a line: Cytotoxicity against human MCF7 cells after 72 hrs by trypan blue exclusion assay. Type of experiment: functional, cell-based. The essentials:
as §1

Another experiment deals with SK-MEL-28. The experiment in a line: Cytotoxicity against human SK-MEL-28 cells after 72 hrs by trypan blue exclusion assay. Type of experiment: functional, cell-based. The method, boiled down: as §1
A further experiment relates to B16-F10. The experiment in a line: Cytotoxicity against mouse B16F10 cells after 72 hrs by trypan blue exclusion assay. Type of experiment: functional, cell-based. The method, boiled down: as §1

Active and inactive are the calls of the source. The calls are words filed in the database; no cut-off is given here.

Regarding `CC/C=C\C/C=C\C/C=C\C/C=C\C/C=C\C/C=C\CCC(=O)O`, the result with U-87MG ATCC [1], in the experiment on SH-SY5Y [2], with P19 [3], with N2a [4] and in the experiment on SK-N-SH [5] was Active.

Consider `CC(C)CCC[C@@H](C)[C@H]1CC[C@H]2[C@@H]3C[C@@H](n4cnc(CCN)c4)[C@@]4(O)C[C@@H](O)CC[C@]4(C)[C@H]3CC[C@]12C`, for which the result in the experiment on SH-SY5Y [6], in the experiment with TS/A, in the experiment on SK-N-SH [7], in the experiment with A549, with P19 [9] and with NB-4 was inactive. Also, the outcome in the experiment with U-937 [12], with HCT-8, in the experiment on U-87MG ATCC [14], in the experiment on N2a [15], in the experiment with KG-1 and with SW-620 was inactive. The result in the experiment with MCF7, with SK-MEL-28 and with B16-F10 was inactive. Also, the IC50 (as a rule, the concentration that inhibits the measured activity by half) turned out to be 7.7 µM with U-937 [8] and 8.9 µM in the experiment on P19 [11]. For the same molecule, the Activity in the experiment with P19 [10] and in the experiment with U-937 [13] was below 5 um each time.
